A selection: hits, their analogues and other compounds. The true share with any hit is near 2.9%.
HTR1E antagonist = blocks the human 5-HT1E serotonin receptor | CHO 5-HT1E Ga15 NFAT-bla reporter, FRET, antagonist | inhibition, % at 6 µM | 65,000 compounds, 0.99% hits | AID 571;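 active means inhibition above a set limit, the mean inhibition across every tested compound plus 3 SD, cut at about 29% in these data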;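 further: signal is the 460 over 535 nm emission ratio of beta-lactamase substrate; 0% = agonist plus DMSO wells and 100% = wells without agonist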
S1P3 agonist = activates the human S1P3 receptor; S1P3 NFAT-BLA reporter cells, agonism, FRET ratio; relative to 1 µM S1P, basal subtracted; activation, % at 4.5 µM; 60,000 compounds, 0.1% hits; AID 373;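 active means activation above the screen-wide mean plus 3 SD, cut at about 4.5% in these data, passing the limit was not always enough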
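Material: Human S1P3 NFAT-BLA reporter CHO cells | Incubation: Overnight plating, 4 h compound 37 °C, 2 h substrate RT | Signal: FRET β-lactamase substrate fluorescence, excitation 405 nm, 460/535 nm emission ratio, background-subtracted | Compound: 4.5 µM final, single dose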
5-HT1A blocker = 5-HT1a (human) receptor antagonism; P08908; CHO 5-HT1a Ga15 NFAT-bla reporter, antagonist mode; inhibition, % at 10 µM; 62,000 compounds, 0.68% hits;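 active means inhibition above the mean of all tested compounds plus 3 SD, cut at about 43% in these data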;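 further: receptor stimulated by 5-CT agonist at 100 nM near EC80; beta-lactamase reporter measured by ratiometric fluorescence of a cleavable substrate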
Target sequence (P08908 whole entry, looked up): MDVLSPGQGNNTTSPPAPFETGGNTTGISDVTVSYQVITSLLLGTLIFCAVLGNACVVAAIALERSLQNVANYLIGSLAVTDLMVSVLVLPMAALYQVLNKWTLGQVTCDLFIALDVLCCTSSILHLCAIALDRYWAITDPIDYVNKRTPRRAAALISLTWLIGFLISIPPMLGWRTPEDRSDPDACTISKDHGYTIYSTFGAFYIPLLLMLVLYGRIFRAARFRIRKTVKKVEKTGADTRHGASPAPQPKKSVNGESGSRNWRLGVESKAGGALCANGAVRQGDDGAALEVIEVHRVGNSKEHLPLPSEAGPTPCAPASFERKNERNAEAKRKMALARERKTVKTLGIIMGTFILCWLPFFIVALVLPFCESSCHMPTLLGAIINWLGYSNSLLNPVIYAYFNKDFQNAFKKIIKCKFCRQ
HTR1E agonist = agonists of human 5-HT1E serotonin receptor; P28566; CHO 5-HT1E Ga15 NFAT-bla reporter, FRET; 0% DMSO wells, 100% control agonist wells; activation, % at 6 µM; 65,000 compounds, 0.69% hits;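 active means activation above a set limit, the screen-wide mean activation plus 3 SD, cut at about 8.5% in these data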;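 further: 100% = positive control agonist at 1 µM giving full maximal response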
S1P1 ag-PAM = agonists and agonism potentiators of human S1P1 receptor; P21453; S1P1 CRE-bla cells, forskolin, beta-lactamase FRET, potentiator mode; S1P1 agonist co-added at EC20, 2 nM; 100% = saturating reference agonist, 0% = basal; activation, % at 9.5 µM; 56,000 compounds, 0.57% hits;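 active means activation above a cutoff set at the mean activation of all tested compounds plus 3 SD, cut at about 54% in these data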;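 further: forskolin at 4 µM as EC80 and the EC20 agonist is SEW2871; 100% = SEW2871 at its EC100 plus forskolin at EC80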
HTR1A agonist = agonists of human 5-HT1a serotonin receptor; P08908; CHO 5-HT1a Ga15 NFAT-bla reporter, FRET ratio; 0% basal, 100% maximal reference agonist; activation, % at 10 µM; 65,000 compounds, 0.56% hits; AID 567;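 active means activation above the screen-wide mean activation plus 3 SD, cut at about 19% in these data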;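 further: 0% = DMSO wells and 100% = 5-CT at EC100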
The depositor's hits bear a star.

`O=S(=O)(C/C(=C/CO)S(=O)(=O)c1ccccc1)c1ccccc1` gave HTR1E antagonist 105.6*, S1P3 agonist -1.6, 5-HT1A blocker 92.1*, HTR1E agonist 0.1, S1P1 ag-PAM 82.3* and HTR1A agonist -0.5.
`CCN(CCCNC(=O)C1CCCN(S(=O)(=O)c2cnc[nH]2)C1)c1ccccc1` (configuration not stated) gave HTR1E antagonist 14.3, S1P3 agonist -0.2, 5-HT1A blocker 1.1, HTR1E agonist 0.2, S1P1 ag-PAM -13.9 and HTR1A agonist -0.5.
`O=C(NC1CCCC1)C1C2C=CC3(CN(Cc4cccs4)C(=O)C13)O2` (configuration not stated) gave HTR1E antagonist 0.1, S1P3 agonist 0.1, 5-HT1A blocker -5.0, HTR1E agonist 1.7, S1P1 ag-PAM 4.4 and HTR1A agonist 1.2.
Screening CCC(C)c1ccc2oc(-c3ccc(NC(=O)Cn4cnc5c(=O)n(C)c(=O)n(C)c54)cc3)nc2c1 (configuration not stated) returned HTR1E antagonist -5.2, S1P3 agonist -0.5, 5-HT1A blocker 9.3, HTR1E agonist 1.9, S1P1 ag-PAM 110.8* and HTR1A agonist 7.7.
OC(CN1CCN(c2cccc(C(F)(F)F)c2)CC1)c1c[nH]c2ccccc12 (configuration not stated) was read as HTR1E antagonist -4.1, S1P3 agonist -1.3, 5-HT1A blocker 10.6, HTR1E agonist 0.7, S1P1 ag-PAM 11.0 and HTR1A agonist 54.7*.
For c1ccc(C(Cc2nc(-c3cccnc3)no2)c2ccccc2)cc1 the results were HTR1E antagonist 18.5, S1P3 agonist 20.3*, 5-HT1A blocker 15.3, HTR1E agonist -0.9, S1P1 ag-PAM 85.4* and HTR1A agonist -0.3.
CCCc1nc2ccccc2c(=O)n1/N=C/c1c(C)[nH]n(-c2ccc(C)cc2)c1=O was read as HTR1E antagonist 2.2, S1P3 agonist 0.2, 5-HT1A blocker 4.4, HTR1E agonist -0.6, S1P1 ag-PAM -16.7 and HTR1A agonist -2.4.
Cc1cc(NC(=O)CCS(=O)(=O)c2nc(-c3ccccc3)cc(C(F)(F)F)n2)no1 was read as HTR1E antagonist 40.0*, S1P3 agonist -1.0, 5-HT1A blocker 61.0*, HTR1E agonist 0.3 and HTR1A agonist 1.4.
Screening C=CCn1c2ccccc2c2nnc(SCCCn3c(=O)[nH]c4ccccc43)nc21 returned HTR1E antagonist 21.5, 5-HT1A blocker 47.6*, HTR1E agonist 0.8 and HTR1A agonist 10.4.
`O=C(CSc1nnc(Cc2cccs2)n1Cc1ccco1)Nc1cccc(Cl)c1` gave HTR1E antagonist 3.4, S1P3 agonist -0.4, 5-HT1A blocker 40.8, HTR1E agonist -0.8, S1P1 ag-PAM 12.5 and HTR1A agonist 2.4.
For O=C(Cc1ccccc1)N1CCCC1c1ccccc1 (configuration not stated) the results were HTR1E antagonist -11.5, S1P3 agonist -1.3, 5-HT1A blocker 0.1, HTR1E agonist -1.3, S1P1 ag-PAM -27.6 and HTR1A agonist -0.4.
Cc1ccc(-n2nc3c([n+]2[O-])CCc2c-3no[n+]2[O-])cc1 was read as HTR1E antagonist 74.4*, S1P3 agonist -2.3, 5-HT1A blocker 72.8*, HTR1E agonist -1.6, S1P1 ag-PAM 41.1 and HTR1A agonist -4.7.
Screening Cc1ccccc1Cn1c(=O)c2c(nc3n2CCN3Cc2ccco2)n(C)c1=O returned HTR1E antagonist -14.5, S1P3 agonist -0.7, 5-HT1A blocker -8.9, HTR1E agonist 0.7, S1P1 ag-PAM -5.9 and HTR1A agonist -2.1.
Screening CCOC(=O)CN(C(=O)CSc1nnc(-c2ccc(OC)c(OC)c2)o1)c1ccc(F)cc1 returned HTR1E antagonist 17.9, S1P3 agonist -0.9, 5-HT1A blocker -2.1, HTR1E agonist 0.3, S1P1 ag-PAM -11.9 and HTR1A agonist 22.2*.
`CC(=O)OCc1c(F)c(F)c(-n2nc(C)cc2C)c(F)c1F` gave HTR1E antagonist -2.6, S1P3 agonist -1.1, 5-HT1A blocker -4.1, HTR1E agonist 0.2, S1P1 ag-PAM 4.5 and HTR1A agonist -1.8.
Screening O=S(=O)(c1ccccc1)N1CCN(C2CCCCCCC2)CC1 returned HTR1E antagonist -1.0, S1P3 agonist -0.7, 5-HT1A blocker 6.9, HTR1E agonist 32.8* and HTR1A agonist 0.7.
CCCCNC(=O)CCn1nc(-c2ccccc2)ccc1=O was read as HTR1E antagonist -12.4, S1P3 agonist 1.0, 5-HT1A blocker -5.6, HTR1E agonist 0.2, S1P1 ag-PAM -5.0 and HTR1A agonist -2.5.
For O=C(CSc1nnc(-c2ccc(O)cc2)o1)N1CCOCC1 the results were HTR1E antagonist 7.2, S1P3 agonist -0.5, 5-HT1A blocker 0.9, HTR1E agonist 0.3, S1P1 ag-PAM -3.9 and HTR1A agonist -1.1.
`CCN(Cc1ccccc1)C(c1ccccn1)c1nnnn1C(C)(C)CC` (configuration not stated) gave HTR1E antagonist 0.6, S1P3 agonist -0.6, 5-HT1A blocker 45.3*, HTR1E agonist -1.0, S1P1 ag-PAM -4.1 and HTR1A agonist -0.7.
COc1cccc2c1C(=O)c1c(O)c3c(c(O)c1C2=O)C[C@@](O)(C(C)=O)C[C@@H]3O[C@H]1C[C@H](N)[C@H](O)[C@H](C)O1 was read as HTR1E antagonist 57.0*, S1P3 agonist -1.6, HTR1E agonist -1.2, S1P1 ag-PAM 120.4 and HTR1A agonist 0.5.
`O=C(OC(C(=O)NC1CCCC1)c1ccccc1F)c1ccco1` (configuration not stated) gave HTR1E antagonist -5.8, S1P3 agonist 0.2, 5-HT1A blocker 11.6, HTR1E agonist 0.1, S1P1 ag-PAM -16.0 and HTR1A agonist 156.3*.
Screening CCOC(=O)c1c(COc2ccccc2)oc2ccc(O)cc12 returned HTR1E antagonist 8.2, S1P3 agonist -1.6, 5-HT1A blocker 20.1, HTR1E agonist -0.5, S1P1 ag-PAM -0.3 and HTR1A agonist 0.2.
For O=C(NCCCn1ccnc1)c1ccco1 the results were HTR1E antagonist -5.1, S1P3 agonist -1.0, 5-HT1A blocker -10.0, HTR1E agonist -0.2, S1P1 ag-PAM 4.0 and HTR1A agonist 20.1*.
For Cc1ccc(NC(=O)CSc2n[nH]c(-c3ccncc3)n2)cc1 the results were HTR1E antagonist -3.5, S1P3 agonist -0.5, 5-HT1A blocker -17.4, HTR1E agonist 0.2, S1P1 ag-PAM -15.9 and HTR1A agonist 1.7.
For Cc1nnc(SCC(=O)NCc2ccc3c(c2)OCO3)[nH]c1=O the results were HTR1E antagonist -12.8, S1P3 agonist -0.2, 5-HT1A blocker -11.8, HTR1E agonist -1.6, S1P1 ag-PAM -10.3 and HTR1A agonist -2.1.
For Cc1ccc(S(=O)(=O)Nc2nc3ccc(S(=O)(=O)N4CCCC4)cc3s2)cc1 the results were HTR1E antagonist -0.3, S1P3 agonist -1.0, 5-HT1A blocker 15.3, HTR1E agonist 5.4 and HTR1A agonist -0.6.
